Measurements published in the M2OR odorant receptor database.
Residue numbers refer to the chain shown, from its start.

Key:
Conditions in all cases: stereoisomer not certain
OR5AC2 (Homo sapiens) = target: T1, OR5AC2 (Homo sapiens) (UniProt Q9NZP5)
T1 sequence (whole entry): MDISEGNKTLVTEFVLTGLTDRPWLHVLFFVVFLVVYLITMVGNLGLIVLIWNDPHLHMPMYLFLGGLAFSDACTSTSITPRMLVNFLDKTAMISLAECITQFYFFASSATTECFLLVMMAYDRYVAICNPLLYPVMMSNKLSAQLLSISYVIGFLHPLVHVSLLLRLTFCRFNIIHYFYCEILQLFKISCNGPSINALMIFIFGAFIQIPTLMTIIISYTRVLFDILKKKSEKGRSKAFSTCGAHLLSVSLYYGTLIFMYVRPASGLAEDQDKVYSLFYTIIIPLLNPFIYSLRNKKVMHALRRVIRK
In short: (§1)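 Assay methods differ from source to source, frequently being transient luciferase assays in mammalian cell lines. For each receptor–molecule pair, the label responsive (active) applies when the original authors judged the measured signal statistically different from baseline, and non-responsive (inactive) applies otherwise.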

OR5B17 (Homo sapiens) = target: T2, OR5B17 (Homo sapiens) (UniProt Q8NGF7)
T2 sequence (whole entry): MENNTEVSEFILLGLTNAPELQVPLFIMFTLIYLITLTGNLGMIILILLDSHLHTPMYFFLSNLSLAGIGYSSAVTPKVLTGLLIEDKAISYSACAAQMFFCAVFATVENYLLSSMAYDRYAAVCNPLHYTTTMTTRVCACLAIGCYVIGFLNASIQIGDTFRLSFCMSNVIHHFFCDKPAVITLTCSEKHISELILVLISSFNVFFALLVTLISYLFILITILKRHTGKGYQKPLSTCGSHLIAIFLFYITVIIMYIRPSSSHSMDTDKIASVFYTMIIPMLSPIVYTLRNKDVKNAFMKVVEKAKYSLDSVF
In short: as §1

OR56B4 (Homo sapiens) = target: T3, OR56B4 (Homo sapiens) (UniProt Q8NH76)
T3 sequence (whole entry): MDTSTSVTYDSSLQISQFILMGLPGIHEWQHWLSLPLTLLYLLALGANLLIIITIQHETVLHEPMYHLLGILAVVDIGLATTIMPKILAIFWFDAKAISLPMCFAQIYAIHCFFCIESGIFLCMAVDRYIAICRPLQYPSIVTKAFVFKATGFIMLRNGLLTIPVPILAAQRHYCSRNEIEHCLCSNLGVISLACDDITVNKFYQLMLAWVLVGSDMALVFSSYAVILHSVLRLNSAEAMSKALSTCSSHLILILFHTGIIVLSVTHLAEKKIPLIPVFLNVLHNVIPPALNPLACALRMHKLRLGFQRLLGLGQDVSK
In short: as §1

OR5A1 (Homo sapiens) = target: T4, OR5A1 (Homo sapiens) (UniProt Q8NGJ0)
T4 sequence (whole entry): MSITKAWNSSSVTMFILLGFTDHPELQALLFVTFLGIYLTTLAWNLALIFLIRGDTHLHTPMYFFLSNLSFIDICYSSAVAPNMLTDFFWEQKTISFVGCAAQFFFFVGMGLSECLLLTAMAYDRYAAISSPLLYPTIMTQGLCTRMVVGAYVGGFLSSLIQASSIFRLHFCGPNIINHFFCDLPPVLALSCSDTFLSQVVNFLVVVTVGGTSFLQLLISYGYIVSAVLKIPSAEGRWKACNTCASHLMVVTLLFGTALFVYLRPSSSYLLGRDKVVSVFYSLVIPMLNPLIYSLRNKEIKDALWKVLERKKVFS
In short: as §1

OR5A1 D183N = test system: T5, OR5A1 D183N
T5 sequence (whole entry): T4 sequence (whole entry) with D183N
In short: as §1

OR5A2 (Homo sapiens) = target: T6, OR5A2 (Homo sapiens) (UniProt Q8NGI9)
T6 sequence (whole entry): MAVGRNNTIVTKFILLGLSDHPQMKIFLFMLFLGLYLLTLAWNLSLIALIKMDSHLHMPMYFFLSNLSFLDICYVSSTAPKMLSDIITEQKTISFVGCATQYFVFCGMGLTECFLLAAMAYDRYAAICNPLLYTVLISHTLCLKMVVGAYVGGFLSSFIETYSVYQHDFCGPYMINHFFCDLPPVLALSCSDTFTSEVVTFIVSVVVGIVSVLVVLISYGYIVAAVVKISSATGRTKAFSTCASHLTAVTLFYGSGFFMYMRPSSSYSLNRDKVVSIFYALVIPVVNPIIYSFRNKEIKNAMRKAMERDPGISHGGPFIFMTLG
In short: as §1

OR5AK2 (Homo sapiens) = target: T7, OR5AK2 (Homo sapiens) (UniProt Q8NH90)
T7 sequence (whole entry): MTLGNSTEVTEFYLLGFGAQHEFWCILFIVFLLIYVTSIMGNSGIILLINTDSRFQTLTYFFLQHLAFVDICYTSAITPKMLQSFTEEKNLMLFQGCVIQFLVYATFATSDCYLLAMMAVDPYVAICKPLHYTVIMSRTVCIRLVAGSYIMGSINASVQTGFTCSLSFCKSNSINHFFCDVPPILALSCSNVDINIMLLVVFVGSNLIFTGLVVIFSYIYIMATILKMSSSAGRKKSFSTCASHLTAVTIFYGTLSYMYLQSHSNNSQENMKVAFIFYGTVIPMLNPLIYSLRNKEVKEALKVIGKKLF
In short: as §1

OR5AN1 (Homo sapiens) = target: T8, OR5AN1 (Homo sapiens) (UniProt Q8NGI8)
T8 sequence (whole entry): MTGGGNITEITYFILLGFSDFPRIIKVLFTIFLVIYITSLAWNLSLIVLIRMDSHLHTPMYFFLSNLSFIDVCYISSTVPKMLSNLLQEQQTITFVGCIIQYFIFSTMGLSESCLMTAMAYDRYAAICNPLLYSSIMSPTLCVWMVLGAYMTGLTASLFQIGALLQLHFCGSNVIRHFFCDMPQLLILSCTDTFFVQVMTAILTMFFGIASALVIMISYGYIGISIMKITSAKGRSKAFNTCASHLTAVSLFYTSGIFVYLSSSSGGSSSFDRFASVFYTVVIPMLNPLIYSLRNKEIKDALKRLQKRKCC
In short: as §1

OR5AP2 (Homo sapiens) = target: T9, OR5AP2 (Homo sapiens) (UniProt Q8NGF4)
T9 sequence (whole entry): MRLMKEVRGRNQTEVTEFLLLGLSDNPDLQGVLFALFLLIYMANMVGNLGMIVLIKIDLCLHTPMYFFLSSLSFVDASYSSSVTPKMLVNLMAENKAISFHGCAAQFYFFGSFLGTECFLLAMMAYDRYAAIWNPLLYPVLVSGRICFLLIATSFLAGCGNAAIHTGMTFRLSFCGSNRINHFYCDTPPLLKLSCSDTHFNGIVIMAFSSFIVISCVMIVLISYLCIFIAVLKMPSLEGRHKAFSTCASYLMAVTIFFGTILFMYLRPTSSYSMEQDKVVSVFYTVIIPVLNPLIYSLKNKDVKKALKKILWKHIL
In short: as §1

OR5AR1 (Homo sapiens) = target: T10, OR5AR1 (Homo sapiens) (UniProt Q8NGP9)
T10 sequence (whole entry): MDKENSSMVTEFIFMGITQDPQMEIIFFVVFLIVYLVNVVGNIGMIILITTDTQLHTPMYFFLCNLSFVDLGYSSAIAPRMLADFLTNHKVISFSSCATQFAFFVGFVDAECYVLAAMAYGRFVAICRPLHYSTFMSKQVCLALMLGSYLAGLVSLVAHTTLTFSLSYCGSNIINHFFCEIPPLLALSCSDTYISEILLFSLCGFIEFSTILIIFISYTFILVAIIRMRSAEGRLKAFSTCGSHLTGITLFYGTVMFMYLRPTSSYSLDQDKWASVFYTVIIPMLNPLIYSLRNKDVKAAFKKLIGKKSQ
In short: as §1

OR5AS1 (Homo sapiens) = target: T11, OR5AS1 (Homo sapiens) (UniProt Q8N127)
T11 sequence (whole entry): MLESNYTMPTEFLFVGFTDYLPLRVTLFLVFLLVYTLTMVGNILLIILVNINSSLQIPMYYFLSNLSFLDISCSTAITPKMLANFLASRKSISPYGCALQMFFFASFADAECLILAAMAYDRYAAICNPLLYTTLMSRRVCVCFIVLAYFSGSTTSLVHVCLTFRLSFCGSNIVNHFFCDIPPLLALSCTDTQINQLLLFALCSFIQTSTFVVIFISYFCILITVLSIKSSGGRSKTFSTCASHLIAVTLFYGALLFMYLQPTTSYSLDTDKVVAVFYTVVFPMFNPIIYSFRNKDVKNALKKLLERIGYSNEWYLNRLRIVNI
In short: as §1

OR5AU1 (Homo sapiens) = target: T12, OR5AU1 (Homo sapiens) (UniProt Q8NGC0)
T12 sequence (whole entry): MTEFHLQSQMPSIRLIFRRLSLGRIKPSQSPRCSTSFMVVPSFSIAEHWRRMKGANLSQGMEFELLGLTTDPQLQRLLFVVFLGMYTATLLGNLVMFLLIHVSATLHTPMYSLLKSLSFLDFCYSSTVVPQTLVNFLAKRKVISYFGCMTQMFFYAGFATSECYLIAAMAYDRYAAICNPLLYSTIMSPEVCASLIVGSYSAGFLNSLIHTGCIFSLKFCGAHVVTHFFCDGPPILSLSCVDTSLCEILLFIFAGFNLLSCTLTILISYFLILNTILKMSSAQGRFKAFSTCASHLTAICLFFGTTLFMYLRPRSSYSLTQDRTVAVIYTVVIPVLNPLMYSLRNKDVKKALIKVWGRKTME
In short: as §1

OR5B12 (Homo sapiens) = target: T13, OR5B12 (Homo sapiens) (UniProt Q96R08)
T13 sequence (whole entry): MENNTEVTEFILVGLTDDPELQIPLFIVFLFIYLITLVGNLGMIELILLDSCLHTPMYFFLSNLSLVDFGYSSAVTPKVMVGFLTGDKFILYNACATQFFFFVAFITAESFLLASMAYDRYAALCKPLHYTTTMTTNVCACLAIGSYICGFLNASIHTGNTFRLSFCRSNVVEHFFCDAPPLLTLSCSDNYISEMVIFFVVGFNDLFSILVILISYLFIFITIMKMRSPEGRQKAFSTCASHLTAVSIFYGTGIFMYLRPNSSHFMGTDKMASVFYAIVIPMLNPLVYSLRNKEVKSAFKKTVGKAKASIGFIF
In short: as §1

OR5B2 (Homo sapiens) = target: T14, OR5B2 (Homo sapiens) (UniProt Q96R09)
T14 sequence (whole entry): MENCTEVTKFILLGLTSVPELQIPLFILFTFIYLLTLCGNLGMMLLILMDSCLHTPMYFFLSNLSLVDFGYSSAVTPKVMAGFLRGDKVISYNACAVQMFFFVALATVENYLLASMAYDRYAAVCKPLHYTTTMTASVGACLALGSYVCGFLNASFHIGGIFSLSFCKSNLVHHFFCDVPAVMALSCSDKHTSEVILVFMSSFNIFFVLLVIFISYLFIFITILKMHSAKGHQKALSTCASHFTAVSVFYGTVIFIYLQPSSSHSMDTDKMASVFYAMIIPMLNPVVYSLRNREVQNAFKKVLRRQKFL
In short: as §1

OR5B2 E6D = test system: T15, OR5B2 E6D
T15 sequence (whole entry): T14 sequence (whole entry) with E6D
In short: as §1

OR5B21 (Homo sapiens) = target: T16, OR5B21 (Homo sapiens) (UniProt A6NL26)
T16 sequence (whole entry): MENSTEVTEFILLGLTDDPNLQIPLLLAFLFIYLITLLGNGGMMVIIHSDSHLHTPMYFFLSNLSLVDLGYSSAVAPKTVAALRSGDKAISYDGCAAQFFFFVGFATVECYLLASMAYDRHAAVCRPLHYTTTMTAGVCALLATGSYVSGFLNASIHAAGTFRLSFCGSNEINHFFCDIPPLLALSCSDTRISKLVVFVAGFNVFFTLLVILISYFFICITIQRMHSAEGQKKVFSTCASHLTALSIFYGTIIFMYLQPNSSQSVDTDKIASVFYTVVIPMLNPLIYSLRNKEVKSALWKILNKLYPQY
In short: as §1

OR5B3 (Homo sapiens) = target: T17, OR5B3 (Homo sapiens) (UniProt Q8NH48)
T17 sequence (whole entry): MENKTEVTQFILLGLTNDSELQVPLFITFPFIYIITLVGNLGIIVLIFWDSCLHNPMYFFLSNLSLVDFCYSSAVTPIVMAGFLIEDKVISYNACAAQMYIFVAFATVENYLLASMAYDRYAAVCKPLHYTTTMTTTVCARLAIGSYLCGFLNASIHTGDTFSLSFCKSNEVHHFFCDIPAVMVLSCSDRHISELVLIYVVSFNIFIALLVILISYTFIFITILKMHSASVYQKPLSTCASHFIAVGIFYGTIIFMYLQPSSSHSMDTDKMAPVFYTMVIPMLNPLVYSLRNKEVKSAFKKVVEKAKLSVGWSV
In short: as §1

OR5B3 I198V G247A = test system: T18, OR5B3 I198V G247A
T18 sequence (whole entry): T17 sequence (whole entry) with I198V, G247A
In short: as §1

Measured: odorant receptor agonist call

C=CCOC(=O)COCCC(C)C
inactive: OR5AC2 (Homo sapiens) | OR5B17 (Homo sapiens)

Cc1ccc(C(C)C)cc1O
inactive: OR5AC2 (Homo sapiens) | OR5B17 (Homo sapiens)

C=CC(C)(O)CCC=C(C)CCC=C(C)C (stereo not drawn)
inactive: OR5AC2 (Homo sapiens) | OR5B17 (Homo sapiens)

CCC1OC(C)=C(O)C1=O (stereo not drawn)
inactive: all assays above

CCCCCC1C(=O)CCC1CC(=O)OC (stereo not drawn)
inactive: OR5AC2 (Homo sapiens) | OR5B17 (Homo sapiens)

CCCCC(S)C(C)CO (stereo not drawn)
active: OR56B4 (Homo sapiens)
not listed: OR5A1 D183N | OR5B2 E6D | OR5B3 I198V G247A
inactive: all other assays above

CC(=O)C=CC1=C(C)CCCC1(C)C
inactive: OR5AC2 (Homo sapiens) | OR5B17 (Homo sapiens)

CCCCCC1CCCC(=O)O1 (stereo not drawn)
active: OR56B4 (Homo sapiens)

CC1=NC(C)C(C)S1 (stereo not drawn)
inactive: all assays above

CC(C)=CCCC(C)=CCO
inactive: OR5AC2 (Homo sapiens) | OR5B17 (Homo sapiens)

CCCCCCCCC(OC(C)=O)OC(C)=O
inactive: OR5AC2 (Homo sapiens)

CC1=C(O)C(=O)OC1C (stereo not drawn)
inactive: all assays above

CCC(S)C(C)CO (stereo not drawn)
not listed: OR5A1 D183N | OR5B2 E6D | OR5B3 I198V G247A
inactive: all other assays above

CCC1OC(=O)C(O)=C1C (stereo not drawn)
inactive: all assays above

CCCCCCC=CCCC=O
inactive: all assays above

CC1=CCC2CC1C2(C)C (stereo not drawn)
inactive: OR5AC2 (Homo sapiens) | OR5B17 (Homo sapiens)

CCC(=O)C=CC1C(C)=CCCC1(C)C (stereo not drawn)
inactive: OR5AC2 (Homo sapiens) | OR5B17 (Homo sapiens)
